S1P3 antag-1: S1P3 receptor antagonists, primary screen, cell-based; CHO S1P3 NFAT-BLA reporter, FRET fluorescence, antagonist mode; inhibition, % at 4.98 µM; 170,000 tested, 0.27% active;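 active = inhibition above the plate cutoff, the mean inhibition of test wells on that plate plus 3 SD, cut at about 28% in these data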;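 note: cells challenged with S1P at its EC80 of 0.8 µM; blue over green emission ratio from cleaved BLA substrate after 4 h stimulation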
Target sequence (Q99500 whole entry, looked up): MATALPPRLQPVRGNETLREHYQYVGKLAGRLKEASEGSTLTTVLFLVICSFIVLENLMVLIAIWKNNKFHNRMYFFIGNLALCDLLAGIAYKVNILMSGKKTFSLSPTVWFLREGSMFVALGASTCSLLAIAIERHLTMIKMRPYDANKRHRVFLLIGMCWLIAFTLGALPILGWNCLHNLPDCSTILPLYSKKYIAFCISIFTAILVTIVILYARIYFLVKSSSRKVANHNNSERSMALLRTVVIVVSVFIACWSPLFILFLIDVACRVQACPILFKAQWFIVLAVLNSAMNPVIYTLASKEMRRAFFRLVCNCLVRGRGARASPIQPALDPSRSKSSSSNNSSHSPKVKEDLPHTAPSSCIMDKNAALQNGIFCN
Yeast growth inh: growth inhibitors of yeast BB579 in restrictive medium, primary screen, yeast lifespan-shortening project, S. cerevisiae; OD615, 48 h; AID 804, 2007; inhibition, % at 10 µM; 140,000 tested, 0.51% active;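 active = inhibition above a set limit, 3 SD over the mean compound inhibition, cut at about 44% in these data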
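test system = yeast BB579 (DeaD) | buffer or medium = restrictive CSMM-D medium | doses = single compound dose of 10 µM, 0.25% DMSO final | times = 4 h preincubation and 48 h exposure at 30 °C | technique = culture absorbance at 615 nm | benchmarks = amphotericin B 10 µg/mL, positive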
Yeast lifespan up: compounds extending yeast replicative lifespan, primary screen, S. cerevisiae, OD615; inhibition of the nicotinamide effect, % at 10 µM; 130,000 tested, 0.68% active; S. cerevisiae growth with nicotinamide; deaD strain in restrictive glucose medium; AID 775, 2007;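 active = inhibition above a set limit, placed 3 SD over the median of all compounds, cut at about 26% in these data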
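System: Modified budding yeast, DeaD strain | Buffer or medium: Restrictive glucose medium | Also added: 1.5 mM nicotinamide | Doses: 10 µM single point, 0.25% DMSO | Schedule: 48 h compound exposure at 30 °C, humidified | Detection: Absorbance at 615 nm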
S1P3 antag-2: S1P3 receptor antagonists, retest, confirmation, cell-based; AID 1429, 2008; shares compounds with S1P3 antag-1; inhibition, % at 4.98 µM; 240 tested, 30% active; CHO S1P3 NFAT-BLA reporter, FRET, antagonist mode;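 active = inhibition above the hit threshold that was computed for the earlier primary screen, cut at about 30% in these data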
A number is an active result; . = inactive; / = not tested or not shown. Shown are actives, neighbours in structure and some others; about 0.98% of the full set was active somewhere.

SMILES	S1P3 antag-1	Yeast growth inh	Yeast lifespan up	S1P3 antag-2
O=C1c2cccc3c(N4CCCCC4)ccc(c23)C(=O)N1c1cccc(O)c1	51.1	/	/	45.0
Cc1ccc(NC(=O)C(OC(=O)c2ccc(F)cc2)c2ccccc2)cc1Cl (stereo unspecified)	35.5	.	.	54.5
O=C(CN1CCN(Cc2ccccc2)CC1)NCCNc1ccc([N+](=O)[O-])cn1	50.6	/	/	.
Cc1sc2ncnc(NCC3COc4ccccc4O3)c2c1C (stereo unspecified)	32.1	.	.	33.0
COC(=O)c1ccc(NC(=O)c2ccccc2-c2ccccc2C(=O)O)cc1	.	/	/	/
Cc1cc(OC(=O)c2cc(F)c(F)cc2Cl)nc(C)n1	/	.	.	/
Cc1ccc(N2CCC(N3CCN(C4CCCCC4)C(CCO)C3)CC2)cc1 (stereo unspecified)	.	/	/	/
CC(C)OC(=O)/C(=C\c1cccc2ccccc12)NC(=O)c1ccccc1	36.9	.	.	.
Cc1cccc(Cn2nc(C(C)(C)C)cc2C(=O)Nc2ccc(F)cc2)c1	36.5	/	/	52.9
COc1ccc2[nH]c(=O)c(CN(C(=O)c3cccnc3)c3ccc(C)cc3C)cc2c1	.	/	/	/
Cc1onc(-c2ccccc2)c1C(=O)NCC1CCN(C(=O)c2c(-c3ccccc3)noc2C)CC1	/	.	.	/
CCC(C)NC(=O)Cc1c(OC)ccc2cc(Br)ccc12 (stereo unspecified)	32.7	/	/	.
CCN(CC)S(=O)(=O)c1ccc(Cl)c(NC(=O)CSc2cccc[n+]2[O-])c1	.	/	/	/
OC(CN1CCOCC1)c1ccc(F)cc1 (stereo unspecified)	37.1	/	/	.
CC(=O)c1cc(C#N)c(N2CCOCC2)nc1C	.	/	/	/
COc1ccc(S(=O)(=O)N2c3ccccc3OCC2c2ccccc2)cc1 (stereo unspecified)	/	.	.	/
c1ccc(-c2csc3ncnc(NCC4COc5ccccc5O4)c23)cc1 (stereo unspecified)	36.5	.	.	.
COc1ccc(CN2C(=O)c3ccccc3C2C(=O)NCCc2ccccc2)c(OC)c1 (stereo unspecified)	.	/	/	/
CCN(C(=O)CN1CCN(C)CC1)c1cccc2ccccc12	.	.	.	/
O=C(c1cnc2ccc3ccccc3c2c1)c1cc(F)ccc1O	31.9	/	/	.
CCOC(=O)C(C)Oc1cccc2c(=O)n(CC(=O)NCc3ccc(F)cc3)ccc12 (stereo unspecified)	34.9	/	/	.
CCN(CC)S(=O)(=O)c1ccc(NC2c3ccccc3C(=O)N2CCN2CCOCC2)cc1 (stereo unspecified)	.	.	.	/
Cc1c(CCOC(=O)C23CC4(C)CC(C)(CC(C)(C4)C2)C3)sc[n+]1CC(=O)c1ccccc1	.	/	/	/
CCCCC#Cc1ccccc1CC(=O)Nc1ccccc1	.	.	.	/
COc1ccc(C2(O)CCN(Cc3nnnn3Cc3ccc(C)cc3)CC2)cc1	.	.	.	/
SMILES	S1P3 antag-1	Yeast growth inh	Yeast lifespan up	S1P3 antag-2
O=C(C1CCCN(S(=O)(=O)c2ccccc2[N+](=O)[O-])C1)N1CCCC1 (stereo unspecified)	.	.	.	/
COc1ccc(-n2c(C)nc3sc4c(c3c2=O)CCC4)cc1	103.5	/	/	.
O=C(Nc1ccc(C(=O)NC2CCCCC2)cc1)c1cncc(Br)c1	.	/	/	/
O=C(CSc1nc(Cc2ccccc2)nc2ccccc12)c1ccc2c(c1)OCCO2	/	.	.	/
COc1ccccc1-c1c(-c2ccc(OCC(=O)NN)cc2O)n[nH]c1C(F)(F)F	.	.	.	/
CCC(=O)Nc1ccc(F)c(Cl)c1	.	.	.	/
Cc1ccccc1C(=O)NN1C(=O)CSC1=S	.	.	.	/
O=c1c2ccccc2cnn1Cc1n[nH]c(=S)n1-c1ccccc1Cl	.	.	.	/
O=C(O)CC(CC(=O)Nc1ccc(F)c(Cl)c1)c1ccc(Cl)cc1Cl (stereo unspecified)	59.1	/	/	.
C/C(=N\NC(N)=S)c1ccc(-n2ccnc2)cc1	.	/	/	/
COC(=O)Cn1c2ccc(F)cc2c2nc(C)sc21	.	.	.	/
Brc1ccc2ncnc(Nc3cccc4ccccc34)c2c1	/	.	.	/
COc1ccc(NC(=O)COC(=O)C23CC4CC(CC(Cl)(C4)C2)C3)c(OC)c1	.	/	/	/
Cc1c(CCOC(=O)c2cc([N+](=O)[O-])cc([N+](=O)[O-])c2)sc[n+]1CC(=O)c1ccc(Br)cc1	37.6	/	/	.
O=[N+]([O-])c1c(Nc2ccccc2)ccc2nonc12	/	.	.	/
Cc1ccc(NC(=O)C(OC(=O)c2ccc(O)cc2)c2ccccc2)cc1Cl (stereo unspecified)	.	.	.	/
C=CCN1C(=O)C(CC(=O)Nc2ccc(OCCC)cc2)N(CCCN2CCN(Cc3ccccc3)CC2)C1=S (stereo unspecified)	38.4	/	/	.
Cc1nn(C)c(C)c1CNC(=O)Nc1cccc(Cl)c1	.	/	/	/
Nc1nonc1C(=O)N/N=C/c1ccc(-c2ccc(Cl)c(C(=O)O)c2)o1	.	/	/	/
O=C(O)c1cccc(S(=O)(=O)Nc2cc(Cl)ccc2Cl)c1	.	/	/	/
CCOC(=O)C(C)Oc1cccc2c(=O)n(CC(=O)NCc3ccccc3)ccc12 (stereo unspecified)	37.4	/	/	.
COC(=O)COc1cccc2c(=O)n(CC(=O)NCc3ccc(F)cc3)ccc12	.	/	/	/
CCCn1c(=O)c(C(=O)N/N=C/c2ccc(F)cc2)c(O)c2ccccc21	.	/	/	/
O=C(CCS(=O)(=O)c1cccc2nsnc12)N1CCN(C(=O)c2ccco2)CC1	/	.	.	/
Cc1sc2ncnc(NCC3CCCO3)c2c1C (stereo unspecified)	/	.	.	/
SMILES	S1P3 antag-1	Yeast growth inh	Yeast lifespan up	S1P3 antag-2
O=C(CN1CCN(Cc2ccc(Cl)cc2)CC1)N/N=C/c1cccs1	.	/	/	/
CCOc1ccc(C(=O)c2cc([N+](=O)[O-])ccc2N2CCOCC2)cc1	33.4	.	.	.
CCOc1c(C(N)=O)c(-c2ccccc2)c2c(=O)[nH]c3ccccc3n12	.	.	.	/
CC(C)NC(=O)c1c(O)c2ccccc2[nH]c1=O	.	.	.	/
Cc1ccc(O)c(N=Cc2cc(Cc3ccccc3)cc([N+](=O)[O-])c2O)c1	.	/	/	/
O=S(=O)(c1ccc2oc3ccc(S(=O)(=O)N4CCCC4)cc3c2c1)N1CCCC1	.	/	/	/
O=C(c1ccc(N2CCNCC2)cc1)c1cccnc1	.	.	.	/
S=C(Nc1ccccc1)N1N=C(c2cccs2)CC1c1cccs1 (stereo unspecified)	30.0	/	/	.
CCCS(=O)(=O)N1CCCC(c2nc(-c3cccc(OC)c3)no2)C1 (stereo unspecified)	.	.	.	/
CCCn1c(NCc2ccccc2NS(=O)(=O)c2ccc(C)cc2)nc2ccccc21	.	.	.	/
COc1ccccc1NC(=O)C(=O)N/N=C/c1ccc([N+](=O)[O-])s1	.	/	/	/
Cc1cc(NNC(=O)Nc2cccc(Cl)c2)nc2c1c(C)nn2C	31.7	/	/	.
CCN(CC)CCNC(=O)c1c(O)c2cccc3c2n(c1=O)CCC3	.	.	.	/
O=S(=O)(c1c(Cl)sc(Cl)c1Br)N1CCCC1	.	/	/	/

Screening results: PubChem, several laboratories
